Measured values reported in ChEMBL document CHEMBL1138579, “Synthesis of alkenyldiarylmethanes (ADAMs) containing benzo[d]isoxazole and oxazolidin-2-one rings, a new series of potent non-nucleoside HIV-1 reverse transcriptase inhibitors” (Eur J Med Chem, 2009).

Target: Human immunodeficiency virus type 1 reverse transcriptase (Human immunodeficiency virus 1, UniProt Q72547)
Assay: Inhibition of HIV1 recombinant reverse transcriptase assessed as incorporation of [32P]GTP into poly(rC).oligo(dG) (rCdG) homopolymer template primer
Method in brief: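 Purified recombinant HIV-1 RT, p66/51 heterodimer. Activity followed by [32P]GTP incorporation into poly(rC)·oligo(dG) homopolymer template-primer. IC50 taken as the mean of at least two separate experiments.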
With `COc1noc2c(C)cc(C(=CCCN3CCOC3=O)c3cc(C)c4onc(OC)c4c3)cc12` the IC50 was 0.93 µM. For `COc1noc2c(C)cc(/C(=C\CCN3CCOC3=O)c3cc(C)c4oc(=O)n(C)c4c3)cc12`, the IC50 was 3.6 µM. `COC(=O)c1cc(/C(=C/CCN2CCOC2=O)c2cc(C)c3onc(OC)c3c2)cc(Cl)c1OC` gave an IC50 of 5.88 µM. With `COc1noc2c(C)cc(/C(=C\CCN3CCOC3=O)c3cccc(C#N)c3)cc12` the IC50 was 39.2 µM. In the case of `COC(=O)CCC/C=C(/c1cc(C)c2onc(OC)c2c1)c1cc(C)c2oc(=O)n(C)c2c1`, the IC50 is reported as 0.25 µM. With `COC(=O)c1cc(/C(=C/CCN2CCOC2=O)c2cc(C)c3onc(OC)c3c2)cc(C)c1OC` the IC50 was 18.2 µM. In the case of `COC(=O)c1cc(/C(=C\CCN2CCOC2=O)c2cc(C)c3onc(OC)c3c2)cc(C)c1OC`, the IC50 is reported as 0.63 µM.

Tested on: not listed separately
Assay: Cytotoxicity against human MT4 cells by MTT assay
Type: cell-based
With `Cc1ccnc2c1NC(=O)c1cccnc1N2C1CC1` [NEVIRAPINE] the CC50 was > 200 µM.
